Two compounds from ChEMBL document CHEMBL2396616, “Development and characterization of a promising fluorine-18 labelled radiopharmaceutical for in vivo imaging of fatty acid amide hydrolase” (Bioorg Med Chem, 2013) can be followed below.

In data set [1] the test system is Brain. Nature of the data set: Biodistribution in rat brain at < 1 nmol/kg, iv after 2 to 40 mins by gamma counting in presence of FAAH inhibitor URB597. The note with it: in vivo. Format: ADME, organism-based. A digest of the protocol:
(§1)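 [18F]radiotracer, 3–4 MBq (0.2–1 nmol/kg), given by tail vein in 0.3 mL 10% ethanol/citrate buffer pH 6 to restrained conscious rats. Decapitation at set times. Regions excised, blotted, weighed. Gamma counting decay-corrected to injection against injected-dose standards. Reported as SUV (%ID/g […] body weight kg), mean ± SD, n=4/group. Blocked groups vs vehicle by Student's t test.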

The test system of data set [2] is Cortex. The data set is described as follows: Drug uptake in Sprague-Dawley rat cortex at 0.7 to 0.8 nmol/kg, iv after 40 mins by autoradiography analysis in presence of FAAH inhibitor PF-04457845. Format: ADME, organism-based. Particulars: in vivo. A digest of the protocol: (§2)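 Male Sprague-Dawley rats (310–330 g) got 45–55 MBq radiotracer (0.7–0.8 nmol/kg) by tail vein. Pretreated 40 min earlier with vehicle (5% Tween80/saline) or PF-04457845 0.5 mg/kg ip. Killed 40 min post-injection. Brains frozen, cut into 20-μm coronal sections at −20°C, dried, exposed to film for 6 days.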

A short description of data set [3]: Irreversible biodistribution in iv dosed rat brain parenchyma after 10 mins by gamma counting. The note with it: in vivo. The class given is ADME, organism-based. A digest of the protocol: (§3)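 After tail-vein radiotracer, rats (n=4–6/group) killed at 2, 10 or 40 min. Whole brain rinsed in saline and homogenised in cold 80% acetonitrile/0.01% aq HCl. Centrifuged and extracted three times in total. Pooled supernatant (unbound) and pellet (bound) counted separately. […] Mean ± SD.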

The nature of data set [4]: Drug uptake in Sprague-Dawley rat amygdaloid nuclei at 0.7 to 0.8 nmol/kg, iv after 40 mins by autoradiography analysis. Format: ADME, organism-based. The note with it: in vivo. A digest of the protocol:
as §2

Data set [5] in a line: Drug metabolism in human plasma after 30 mins. Format: ADME, cell-free. The note with it: read-out: Drug metabolism. The method in brief: (§4)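 Radiotracer incubated in vitro in rat or human plasma for 30 min at ambient temperature. Decomposition assessed by radio-HPLC.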
The subject of data set [6] is Plasma. Nature of the data set: Drug metabolism in rat plasma after 10 mins. The class given is ADME, cell-free. A digest of the protocol: (§5)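 Rats given radiotracer iv, killed at 10 min. Trunk blood taken into heparin, plasma separated and acidified with 10% v/v acetic acid. Plasma and brain homogenate extracts analysed directly by reverse-phase radio-HPLC for parent vs metabolites.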

The test system of data set [7] is Plasma. The data set is described as follows: Drug metabolism in rat plasma after 30 mins. Format: ADME, cell-free. The note with it: 0.5 h. The method in brief: as §4
Data set [8] has as its system Hypothalamus. The data set is described as follows: Biodistribution in rat brain hypothalamus at < 1 nmol/kg, iv after 40 mins by gamma counting. Particulars: in vivo; call rule not given here. The class given is ADME, organism-based. A digest of the protocol:
as §1

Data set [9] in a line: Drug uptake in Sprague-Dawley rat amygdaloid nuclei at 0.7 to 0.8 nmol/kg, iv after 40 mins by autoradiography analysis in presence of FAAH inhibitor PF-04457845. Format: ADME, organism-based. The note with it: in vivo. A digest of the protocol: as §2
Data set [10] in a line: Irreversible biodistribution in iv dosed rat brain parenchyma after 40 mins by gamma counting. Particulars: in vivo. The class given is ADME, organism-based. A digest of the protocol: as §3
The nature of data set [11]: Drug metabolism in rat brain after 10 mins. The class given is ADME, tissue-based. Particulars: read-out: Drug metabolism. The method in brief: as §5
Data set [12] in a line: Drug uptake in Sprague-Dawley rat thalamic nuclei at 0.7 to 0.8 nmol/kg, iv after 40 mins by autoradiography analysis in presence of FAAH inhibitor PF-04457845. The class given is ADME, organism-based. Particulars: in vivo. The method in brief: as §2
Data set [13] relates to Hippocampus. Nature of the data set: Drug uptake in Sprague-Dawley rat hippocampus at 0.7 to 0.8 nmol/kg, iv after 40 mins by autoradiography analysis in presence of FAAH inhibitor PF-04457845. The class given is ADME, organism-based. The note with it: in vivo. A digest of the protocol:
as §2

In data set [14] the test system is Hypothalamus. The data set is described as follows: Biodistribution in rat brain hypothalamus at < 1 nmol/kg, iv after 2 mins by gamma counting. The class given is ADME, organism-based. The note with it: in vivo. The method in brief:
as §1

Data set [15] concerns Hippocampus. The data set is described as follows: Drug uptake in Sprague-Dawley rat hippocampus at 0.7 to 0.8 nmol/kg, iv after 40 mins by autoradiography analysis. Format: ADME, organism-based. The note with it: in vivo. A digest of the protocol:
as §2

Data set [16] concerns Cortex. Nature of the data set: Biodistribution in rat brain cortex at < 1 nmol/kg, iv after 40 mins by gamma counting. The class given is ADME, organism-based. The note with it: in vivo. A digest of the protocol: as §1
Data set [17] relates to Brain. Nature of the data set: Biodistribution in rat brain at < 1 nmol/kg, iv after 2 to 40 mins by gamma counting in presence of FAAH inhibitor PF-04457845. The class given is ADME, organism-based. Particulars: in vivo. The method in brief: as §1
Data set [18] is described as follows: Irreversible biodistribution in iv dosed rat brain parenchyma after 2 to 40 mins by gamma counting in presence of FAAH inhibitor URB597. The class given is ADME, organism-based. Particulars: in vivo. A digest of the protocol:
as §3

For data set [19], the system named is Cortex. The data set is described as follows: Drug uptake in Sprague-Dawley rat cortex at 0.7 to 0.8 nmol/kg, iv after 40 mins by autoradiography analysis. The class given is ADME, organism-based. Particulars: in vivo. The method in brief: as §2
Data set [20] relates to Cortex. The data set is described as follows: Biodistribution in rat brain cortex at < 1 nmol/kg, iv after 2 mins by gamma counting. Particulars: in vivo. Format: ADME, organism-based. A digest of the protocol:
as §1

Data set [21] concerns Cortex. Nature of the data set: Drug uptake in Sprague-Dawley rat cerebellar cortex at 0.7 to 0.8 nmol/kg, iv after 40 mins by autoradiography analysis. Format: ADME, organism-based. Particulars: in vivo. A digest of the protocol:
as §2

Data set [22] in a line: Drug uptake in Sprague-Dawley rat thalamic nuclei at 0.7 to 0.8 nmol/kg, iv after 40 mins by autoradiography analysis. Particulars: in vivo. The class given is ADME, organism-based. The method in brief:
as §2

Data set [23] can be described thus: Drug uptake in Sprague-Dawley rat cerebellar cortex at 0.7 to 0.8 nmol/kg, iv after 40 mins by autoradiography analysis in presence of FAAH inhibitor PF-04457845. The class given is ADME, organism-based. Particulars: in vivo. The method in brief:
as §2

The nature of data set [24]: Irreversible biodistribution in iv dosed rat brain parenchyma after 2 mins by gamma counting. Format: ADME, organism-based. The note with it: in vivo. A digest of the protocol:
as §3

In data set [25] the target is T1, Fatty-acid amide hydrolase 1 (Rattus norvegicus, UniProt P97612).
T1 sequence (P97612 whole entry): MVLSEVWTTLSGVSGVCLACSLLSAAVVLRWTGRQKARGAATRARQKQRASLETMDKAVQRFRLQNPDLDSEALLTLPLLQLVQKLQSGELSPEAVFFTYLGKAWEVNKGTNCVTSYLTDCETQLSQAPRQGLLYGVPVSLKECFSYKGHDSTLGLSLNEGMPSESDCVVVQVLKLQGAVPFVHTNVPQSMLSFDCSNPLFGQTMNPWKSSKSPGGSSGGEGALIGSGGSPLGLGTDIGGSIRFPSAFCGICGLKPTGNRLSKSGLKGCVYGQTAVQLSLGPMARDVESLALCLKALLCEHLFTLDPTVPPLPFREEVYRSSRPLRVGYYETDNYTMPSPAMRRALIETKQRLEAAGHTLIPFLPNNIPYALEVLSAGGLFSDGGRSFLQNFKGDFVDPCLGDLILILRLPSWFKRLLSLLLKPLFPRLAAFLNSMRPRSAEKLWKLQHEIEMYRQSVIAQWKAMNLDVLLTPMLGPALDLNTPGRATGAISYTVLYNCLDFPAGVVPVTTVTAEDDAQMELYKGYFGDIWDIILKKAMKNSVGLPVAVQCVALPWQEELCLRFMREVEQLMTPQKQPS
Nature of the data set: Inhibition of FAAH in rat brain homogenates using [3H]anandamide as substrate preincubated for 60 mins by liquid scintillation spectroscopy.

For the compound `O=C(NCCCCC[18F])Oc1cccc(C2=NCCO2)c1`, the Drug uptake entry was “Not Active” with Brain [1]; “Not Active” with Cortex [2]; 94% in [3]; “Active” in data set [4]; “Not Active” in [9]; 90% in [10]. The Drug uptake result in data set [12] is “Not Active”; in the data set with Hippocampus [13] it was “Not Active”; with Hippocampus [15] it was “Active”; in the data set with Brain [17], “Not Active”; in data set [18], 24%; in the data set with Cortex [19] it was “Active”. Besides, the Drug uptake result is recorded as “Active” in the data set with Cortex [21], “Active” in data set [22], “Not Active” in data set [23] and 91% in [24]. Further, the metabolised at 0.5 h in [5] is under 5%. In addition, the Drug metabolism with Plasma [6] is over 95%; with Plasma [7], over 50%. Besides, the SUV in the data set on Hypothalamus [8] is 1.59; with Hypothalamus [14], 1.74; in the data set on Cortex [16], 4.55; in the data set on Cortex [20] it was 3.9. Moreover, the metabolised at 10 min in data set [11] is 50%.

Compound `O=C(NCCCCCF)Oc1cccc(C2=NCCO2)c1` showed a half-maximal inhibitory concentration (IC50) in data set [25] of 0.82 nM. This lies in the sub-nanomolar range.
